Results taken from the EternaBench riboswitch data.

Tested on: MS2 coat protein
Assay: apparent Kd, MS2 coat protein; higher = weaker binding; RNA-MaP array; tryptophan 2.4 mM where present
Outline: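 The titrant was SNAP-549-labelled MS2 coat protein, run from 0.7 or 1.5 nM in doubling steps to 3 µM. It was applied to designs transcribed by stalled E. coli RNA polymerase on Illumina sequencing-chip clusters, without ligand first and then with constant ligand, in 100 mM Tris-HCl pH 7.5, 80 mM KCl, 4 mM MgCl2, BSA, DTT, yeast tRNA and Tween-20. The apparent Kd is the median of filtered per-cluster binding-curve fits, with green signal normalised to red-channel RNA signal and control-cluster median Fmax.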

[1] = designed as: OFF switch for tryptophan, no ligand
[2] = ligand present: tryptophan, designed as: OFF switch for tryptophan
[3] = designed as: ON switch for tryptophan, no ligand
[4] = ligand present: tryptophan, designed as: ON switch for tryptophan

UGCAUGAGGAUCGCCCGUGUCGAGCCGGUGCGAGGACCGGUACGGCCGCCACUCGAGACAUGAGGAUCACCCAUGUUGUGCGUGA
apparent Kd [1]: 0.0565 µM | apparent Kd [2]: 0.0914 µM

GGGUGGUAGGCGGCCGCCACUGAUUUUCAUAUAUAUAUAACAUGAGGAUCACCCAUGUAGAUAUGCAGGACCGGGCCUGUUGUUU
apparent Kd [3]: 0.0365 µM | apparent Kd [4]: 0.0304 µM

UCGUUUUAGUCGGCCGCCACUGAACUCAUGUUCAACAUGAGGAUCACCCAUGUACCUUAUUUUAACAGGACCGGGACGUAAUAGA
apparent Kd [1]: 0.123 µM | apparent Kd [2]: 0.0975 µM

GGUUACUCUACGGCCGCCACUGGGCAUGUAAAUAACAUGAGGAUCACCCAUGUGGAAUAAAAUUACAGGACCGGGUAGUGUAACC
apparent Kd [3]: 0.254 µM | apparent Kd [4]: 0.0402 µM

AGAUUCGACACGGCCGCCACUUGUGGUGGAUUAUCCAGUGUCGAACAUGAGGAUCACCCAUGUACAAGGACCGGGUGUUGAGUCU
apparent Kd [1]: 0.0904 µM | apparent Kd [2]: 0.282 µM

UACUUGCUGACGGCCGCCACUAGAACAUGAGGAUCACCCAUGUAAGUGGUUGGUUCAUGGGUGACUAGGACCGGGUCAGCAAGAU
apparent Kd [1]: 0.0323 µM | apparent Kd [2]: 0.0373 µM

GAUAUGGAAACAUGUCAGAUCCUUACCGGUCGAGGACCGGUACGGCCGCCACUCGCAAAUAUUGUACAUGAGGAUCACCCAUGUA
apparent Kd [1]: 0.0131 µM | apparent Kd [2]: 0.0136 µM

GUCCUAAGGUCGGCCGCCACUGUAGAGUGUGAGCCAUCACAUGAGGAUCACCCAUGUUGUUGCUAUAGGACCGGGAUUGUAGGAC
apparent Kd [1]: 0.012 µM | apparent Kd [2]: 0.0164 µM

CGACACAUGAGGAUCACCCAUGUAAUGACGCGAGGACCGGUACGGCCGCCACUCGCAUGCCAAUGAGCGCAUGCGGCCUGGGUAU
apparent Kd [1]: 0.0181 µM | apparent Kd [2]: 0.0145 µM

CUGCUACAUACGGCCGCCACUUUAAACAUGAGGAUCACCCAUGUACGGAAGGGUGGUAAAUGUUAAAGGACCGGGUAUGUAGCAA
apparent Kd [1]: 0.176 µM | apparent Kd [2]: 0.0451 µM

CCAUAAGUACCGGUCCUCAGAUCCUCAUGACGAGGACCGGUACGGCCGCCACUCGAAACAUGAGGAUCACCCAUGUAAUAAUAUC
apparent Kd [1]: 0.0306 µM | apparent Kd [2]: 0.0246 µM

AUAAUGAGUGGUGGAUAGGUGAUCCUCUUACGAGGACCGGUACGGCCGCCACUCGAUAACAUGAGGAUCACCCAUGUAAUAAUAA
apparent Kd [1]: 0.0157 µM | apparent Kd [2]: 0.0499 µM

ACCUCAUAGGCGGCCGCCACUGUAAUGACUACGUCAAACAUGAGGAUCACCCAUGUAGUCAAUCACAGGACCGGGUCAUGGGUAG
apparent Kd [3]: 0.0391 µM | apparent Kd [4]: 0.0239 µM

CUAGAUGGAAACGUCUGGACGCACAAGCGACGAGGACCGGUACGGCCGCCACUCGAAGAGUGGUGGACAUGAGGAUCACCCAUGU
apparent Kd [3]: 0.0538 µM | apparent Kd [4]: 0.0392 µM

UGUCGGCGAAAGUUGGCGUGUCUUGCUGGUCGAGGACCGGUACGGCCGCCACUCGAUCCUUCGCACAUGAGGAUCACCCAUGUUG
apparent Kd [3]: 0.0255 µM | apparent Kd [4]: 0.0285 µM

GUAUUAACAAAAGUUGAUACAGUGGGUGAACGAGGACCGGUACGGCCGCCACUCGGACAUGAGGAUCACCCAUGUCCAUGUGAAA
apparent Kd [1]: 0.0172 µM | apparent Kd [2]: 0.0272 µM

GGAUUACGAAAGUAGUCCAUCAAGUUCGAGCGAGGACCGGUACGGCCGCCACUCGAACAUGAGGAUCACCCAUGUAGCGAAAGCU
apparent Kd [3]: 0.284 µM | apparent Kd [4]: 0.255 µM

UAAACUACACAUGAGGAUCACCCAUGUGGCCGAGGACCGGUACGGCCGCCACUCGUGUGUUAAUAAAAGAACCGCAAAGUUCUUU
apparent Kd [3]: 0.277 µM | apparent Kd [4]: 0.0759 µM

AUAUAUACAUGAGGAUCACCCAUGUUAUUUCGAGGACCGGUACGGCCGCCACUCGAUAGAGUAGAAGUAACAUGUGUUAGUUGAU
apparent Kd [3]: 0.0223 µM | apparent Kd [4]: 0.047 µM

AGACUUCGCAUAGGAAAACUAUGUGAAGUCCGAGGACCGGUACGGCCGCCACUCGUCCUCAACAUGAGGAUCACCCAUGUAAUAA
apparent Kd [1]: 0.0215 µM | apparent Kd [2]: 0.0273 µM

GGAUUCAACUCGGCCGCCACUGGUGAUCCUAAUGUACAUGAGGAUCACCCAUGUACAUGAGAAUACAGGACCGGGAGAUAAGCAA
apparent Kd [3]: 0.0194 µM | apparent Kd [4]: 0.0139 µM

CCUCAAUCGUCGGCCGCCACUGGAUCAUGCGGAUACAUGAGGAUCACCCAUGUGGGUGUGGUACGCAGGACCGGGACAAGACCCG
apparent Kd [3]: 0.34 µM | apparent Kd [4]: 0.244 µM
